PKA-R1A activ: activators of PKA-R1A complex; P00514+P68181; PKA-R1A dissociation, Cy5-IP20 fluorescence polarization; scaled: DMSO 0%, 113 µM cGMP 100%; activation, % at 11.4 µM; 0.083% of 340,000 active;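 active means percent activation above the mean of all tested compounds plus 3 SD, cut at about 19% in these data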;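 further: higher means more PKAc released from R1A so a rise in polarization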
Vif imaging: inhibitors of HIV Vif. HEK293T cells, Vif self-association by quenched fluorescence, imaging, 24 h. AID 602346. inhibition, % at 7.49 µM. 0.35% of 340,000 active; in the data active means inhibition above about 50%, passing the limit was not always enough
SR-BI HDL uptake: inhibitors of mouse SR-BI mediated HDL lipid uptake; 0.96% of 320,000 active; AID 488896; inhibition, % at 12.5 µM; ldlA[mSR-BI] CHO cells, DiI-HDL uptake fluorescence, 3 h;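 active means mean replicate inhibition of at least 70% and a set share of replicates each scoring 70 or more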;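 further: 0% = median of neutral control wells and 100% = median of positive control wells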
PKA-R2B act: activates the human PKA-R2B holoenzyme complex; P22694+P31323; PKA-R2B holoenzyme dissociation, Cy5-IP20 fluorescence polarization; R2B truncated from residue 108, S112A mutant; 0% DMSO only, 100% 113 µM cGMP; activation, % at 11.4 µM; 0.079% of 340,000 active;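 active means activation above a cutoff set at the mean over all compounds plus 3 SD, cut at about 18% in these data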;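 further: higher means more holoenzyme dissociation and a rise in polarization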
Target sequence (P31323 whole entry, looked up, other chains not shown, the tested form may be a part): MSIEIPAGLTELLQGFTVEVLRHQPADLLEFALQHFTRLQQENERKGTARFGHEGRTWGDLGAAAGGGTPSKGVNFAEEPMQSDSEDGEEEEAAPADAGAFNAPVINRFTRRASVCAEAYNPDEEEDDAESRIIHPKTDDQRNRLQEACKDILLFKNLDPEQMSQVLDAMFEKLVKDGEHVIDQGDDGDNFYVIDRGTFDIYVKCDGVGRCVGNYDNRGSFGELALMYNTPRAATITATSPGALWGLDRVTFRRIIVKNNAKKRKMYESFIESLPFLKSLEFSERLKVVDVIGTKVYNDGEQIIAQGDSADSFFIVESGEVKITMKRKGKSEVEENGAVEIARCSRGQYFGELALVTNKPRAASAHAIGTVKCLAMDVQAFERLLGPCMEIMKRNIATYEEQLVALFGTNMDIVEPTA
SR-BI DiI-HDL act: activators of SR-BI mediated HDL lipid uptake | CHO ldlA[mSR-BI] cells, DiI-HDL uptake fluorescence, 3 h; 100 = double the neutral-control signal | activation, % at 12.5 µM | 0.096% of 320,000 active | AID 504775;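 active means mean replicate activation of at least 60% and every replicate at or above 60%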;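 further: 0% = median plate neutral-control signal and 100% = twice that signal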
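Test system: SR-BI-overexpressing, LDLR-lacking CHO cells; Medium: Ham's F12 with 0.5% BSA, HEPES 25 mM, pH 7.4; Schedule: 3 h, 37 °C; Technique: bottom-read fluorescence, 550/595 nm.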
The depositor's hits bear a star. Hits are enriched below; roughly 1.4% of the tested compounds scored in any of these assays.

How did C#CCN1C(=O)S/C(=C/C=C/c2ccc(N(C)C)cc2)C1=O do in these assays?
PKA-R1A activ: -6; Vif imaging: 87*; SR-BI HDL uptake: 31; PKA-R2B act: 12; SR-BI DiI-HDL act: -31

What do the screens show for `Cc1ccccc1C(=O)NCC(c1ccco1)N1CCc2ccccc2C1` (centres undefined)?
PKA-R1A activ: -3; SR-BI HDL uptake: -14; PKA-R2B act: -12; SR-BI DiI-HDL act: 14

How did COc1ccc(NC(=O)c2ccc(-n3c(C)ccc3C)cc2)c(OC)c1 do in these assays?
PKA-R1A activ: -3; Vif imaging: 4; SR-BI HDL uptake: 62; PKA-R2B act: 9; SR-BI DiI-HDL act: -62

What do the screens show for `COCCNC(=O)c1cc2c(-c3ccc(Cl)cc3)nn(C)c2s1`?
PKA-R1A activ: 1; Vif imaging: -12; SR-BI HDL uptake: 87*; PKA-R2B act: 0; SR-BI DiI-HDL act: -87

What do the screens show for `Cc1nn(CC(=O)Nc2ccc(Br)cc2F)c(=O)c2cccn12`?
PKA-R1A activ: -2; Vif imaging: 0; SR-BI HDL uptake: -5; PKA-R2B act: -6; SR-BI DiI-HDL act: 5

How did CCCCN(C(=O)c1cccc(S(=O)(=O)N2CCCC2)c1)c1c(N)n(CCC)c(=O)[nH]c1=O do in these assays?
PKA-R1A activ: -1; SR-BI HDL uptake: -70; PKA-R2B act: -9; SR-BI DiI-HDL act: 70*

What do the screens show for `COc1cccc(CNC(=O)c2ccc(NC(=O)C3=CSCCO3)cc2)c1`?
PKA-R1A activ: -13; Vif imaging: 1; SR-BI HDL uptake: 10; PKA-R2B act: -13; SR-BI DiI-HDL act: -10

Results for COc1ccccc1NC(=O)c1sc2nc(N3CCOCC3)c3c(c2c1N)CCCC3 ?
PKA-R1A activ: 4; Vif imaging: 3; SR-BI HDL uptake: 84*; PKA-R2B act: 4

How did Cc1ccc(-c2c(C(=O)N/N=C/c3sccc3C)nnn2-c2nonc2N)cc1 do in these assays?
PKA-R1A activ: -1; Vif imaging: 31; SR-BI HDL uptake: 85*; PKA-R2B act: -5; SR-BI DiI-HDL act: -85

How did Cc1ncoc1C(=O)N1CCCC(C(=O)c2ccc(Oc3ccccc3)cc2)C1 (centres undefined) do in these assays?
PKA-R1A activ: -10; Vif imaging: 61*; SR-BI HDL uptake: -9; PKA-R2B act: 7; SR-BI DiI-HDL act: 9

What do the screens show for `COc1cccc(NC(=O)CN(C)C(=O)C(CCSC)NC(=O)c2ccco2)c1` (centres undefined)?
PKA-R1A activ: -9; Vif imaging: 7; SR-BI HDL uptake: -1; PKA-R2B act: -6; SR-BI DiI-HDL act: 1

Results for COC(=O)c1ccc(C2N=C(c3cccs3)CC(c3ccccc3O)N2)cc1 (centres undefined) ?
PKA-R1A activ: -2; Vif imaging: -2; SR-BI HDL uptake: 75*; PKA-R2B act: -8; SR-BI DiI-HDL act: -75

What do the screens show for `O=C(N/N=C/c1cc([N+](=O)[O-])ccc1O)c1ccc(COc2ccc3c(c2)CCC3)o1`?
PKA-R1A activ: -15; Vif imaging: 7; SR-BI HDL uptake: 136*; PKA-R2B act: -5; SR-BI DiI-HDL act: -136

How did COc1cc(Cl)c(C)cc1NC(=O)CN1C(=O)C2CC=CCC2C1=O (centres undefined) do in these assays?
PKA-R1A activ: -5; Vif imaging: 59*; SR-BI HDL uptake: 63; PKA-R2B act: -1; SR-BI DiI-HDL act: -63

Results for CCOc1cc(CNc2ccccc2)cc(Br)c1OCc1ccc(F)cc1 ?
PKA-R1A activ: -3; Vif imaging: 3; SR-BI HDL uptake: 74*; PKA-R2B act: 3; SR-BI DiI-HDL act: -74

What do the screens show for `Cc1csc(=O)n1CC(=O)OCC(=O)Nc1ccc(F)c(F)c1F`?
PKA-R1A activ: 8; Vif imaging: 3; PKA-R2B act: 8

How did CCC(CC)COC(=O)C1=C(C)NC(=O)NC1c1ccc2c(c1)OCO2 (centres undefined) do in these assays?
PKA-R1A activ: -3; Vif imaging: 0; SR-BI HDL uptake: -6; PKA-R2B act: -6; SR-BI DiI-HDL act: 6

How did CCOc1ccc(NC(=S)NNC(=S)Nc2cccc(C(F)(F)F)c2)cc1 do in these assays?
PKA-R1A activ: 5; Vif imaging: 13; SR-BI HDL uptake: 93*; PKA-R2B act: -12; SR-BI DiI-HDL act: -93

Results for NNC(=O)c1cc(C23CC4CC(CC(C4)C2)C3)nc2ccccc12 ?
PKA-R1A activ: -3; Vif imaging: 1; SR-BI HDL uptake: 89*; PKA-R2B act: -7; SR-BI DiI-HDL act: -89

What do the screens show for `COc1cc(CN2CCCCC2C(=O)Nc2ccc(Oc3ccccc3)nc2)ccc1O` (centres undefined)?
PKA-R1A activ: 6; SR-BI HDL uptake: 5; PKA-R2B act: 6; SR-BI DiI-HDL act: -5

Results for CC1CCN(CCCn2c(=S)[nH]c3c(sc4ccccc43)c2=O)CC1 ?
PKA-R1A activ: 1; Vif imaging: -5; SR-BI HDL uptake: -2; PKA-R2B act: 6; SR-BI DiI-HDL act: 2

Results for CCOc1ccccc1N(C)C(=O)c1ccc2c(=O)n3c(nc2c1)CCCCC3 ?
PKA-R1A activ: -4; Vif imaging: 3; SR-BI HDL uptake: -6; PKA-R2B act: 0; SR-BI DiI-HDL act: 6

What do the screens show for `O=C(N/N=C/c1cc([N+](=O)[O-])ccc1O)c1cccc2ccccc12`?
PKA-R1A activ: 18; Vif imaging: 0; SR-BI HDL uptake: 129*; PKA-R2B act: 4; SR-BI DiI-HDL act: -129

What do the screens show for `COc1cc(C(=O)NCCc2c[nH]c3ccccc23)ccc1OCc1c(C)noc1C`?
PKA-R1A activ: -13; Vif imaging: -1; SR-BI HDL uptake: 83*; PKA-R2B act: -8; SR-BI DiI-HDL act: -66

How did O=C(NNC(=S)NC(=O)c1ccccc1[N+](=O)[O-])c1ccccc1[N+](=O)[O-] do in these assays?
PKA-R1A activ: 8; Vif imaging: 11; SR-BI HDL uptake: -20; PKA-R2B act: -3; SR-BI DiI-HDL act: 20

How did COc1ccc(C2C(C#N)=C(N)Oc3cc(O)ccc32)cc1C (centres undefined) do in these assays?
PKA-R1A activ: -7; Vif imaging: -3; SR-BI HDL uptake: 81*; PKA-R2B act: 9; SR-BI DiI-HDL act: -81

Results for CCOC(=O)c1c(NC(=S)NCCc2ccccc2)sc2c1CC(C(C)C)OC2 (centres undefined) ?
PKA-R1A activ: 5; Vif imaging: -5; SR-BI HDL uptake: -5; PKA-R2B act: 1; SR-BI DiI-HDL act: 5

How did O=C1c2cccc3c([N+](=O)[O-])ccc(c23)C(=O)N1c1nccs1 do in these assays?
PKA-R1A activ: -10; Vif imaging: 67*; SR-BI HDL uptake: -42; PKA-R2B act: -5; SR-BI DiI-HDL act: 42

Results for O=C1S/C(=C\c2ccc(N3CCOCC3)o2)C(=O)N1Cc1c(F)cccc1Cl ?
PKA-R1A activ: 6; Vif imaging: 8; SR-BI HDL uptake: 29; PKA-R2B act: 5; SR-BI DiI-HDL act: -29

How did COc1cccc(/C=C2\Sc3ccc(C(=O)NCc4cccnc4)cc3N(C)C2=O)c1 do in these assays?
PKA-R1A activ: -7; Vif imaging: 2; PKA-R2B act: -5

Results for O=[N+]([O-])c1cccc(/C=N/Nc2nc(N3CCOCC3)nc(N3CCOCC3)n2)c1 ?
PKA-R1A activ: 1; Vif imaging: 10; SR-BI HDL uptake: 22; PKA-R2B act: -1; SR-BI DiI-HDL act: -22

Source: PubChem BioAssay
